Drawing on ChEMBL document CHEMBL1125909, “Synthesis of chiral and achiral pyranenamine derivatives. Potent agents with topical ocular antiallergic activity” (J Med Chem, 1991), this text covers logP, ED50 and Inhibition for six molecules.

The nature of data set [1]: Compound was evaluated for pyranenamine lipophilicity. Format: physicochemical. Conditions: octanol/water.
The subject of data set [2] is Rattus norvegicus. Put plainly: Compound was evaluated for the type-I hypersensitivity in rat POA model after intravenous administration. It is filed as functional. Conditions: read-out: ID50 (the source's name). The method in brief: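 Modified Iso method. Rats of 150–200 g were sensitized with three conjunctival injections per eye (bulbar, palpebral, lower) of 50 μL of 1:4-diluted rat IgE anti-ovalbumin antiserum. 24 h later, drug was given IV just before IV challenge with ovalbumin (25 mg/kg) plus Evans blue (12.5 mg/kg in saline). Eyelids and eyeballs were taken at 30 min, extracted in acetone/0.5% sodium sulfate, and read at 620 nm. Result expressed as ID50 (mg/kg).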

In data set [3] the test system is Rattus norvegicus. The data set can be described thus: Compound was evaluated for the type-I hypersensitivity in rat POA model at a concentration of 1% administered topically. It is filed as functional. The method in brief:
(§1)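 Modified Iso passive ocular anaphylaxis in 150–200 g rats. Each eye was sensitized by three conjunctival injections of 50 μL of 1:4-diluted rat IgE anti-ovalbumin antiserum. At 24 h, 10 μL of drug solution was instilled topically 15 min before, just prior to, and 15 min after IV ovalbumin (25 mg/kg) with Evans blue (12.5 mg/kg). At 30 min, eye tissue dye was extracted in acetone/0.5% Na2SO4 and read at 620 nm. Result expressed as % inhibition.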

Data set [4] relates to Rattus norvegicus. Put plainly: Compound was evaluated for the type-I hypersensitivity in rat POA model at a concentration of 3% administered topically. Format: functional. A digest of the protocol: as §1
Data set [5] deals with Rattus norvegicus. Put plainly: Compound was evaluated for the type-I hypersensitivity in rat POA model at a concentration of 5% administered topically. It is filed as functional. A digest of the protocol:
as §1

The test system of data set [6] is Rattus norvegicus. The data set can be described thus: Compound was evaluated for the type-I hypersensitivity in rat POA model at a concentration of 10% administered topically. It is filed as functional. The method in brief: as §1
In data set [7] the test system is Rattus norvegicus. The data set can be described thus: Compound was evaluated for the type-I hypersensitivity in rat POA model at a concentration of 4% administered topically. It is filed as functional. A digest of the protocol: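 Modified Iso method. Rats (150–200 g) sensitized with three 50 µL injections per eye (bulbar conjunctiva, palpebral, lower conjunctiva) of 1:4-diluted rat IgE anti-ovalbumin antisera. After 24 h, iv challenge with ovalbumin 25 mg/kg plus Evans blue 12.5 mg/kg. Drug (10 µL) instilled 15 min before, just before and 15 min after challenge. Killed at 30 min; eyelids and eyeballs extracted in acetone/0.5% sodium sulfate; read at 620 nm; % inhibition.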

In data set [1], `CC(=O)C1=C(O)C(=C(C)Nc2cc(NC(=O)[C@H](O)CO)cc(NC(=O)[C@H](O)CO)c2)C(=O)OC1=O` returned a logP of -2.44. Also, the ED50 in the data set with Rattus norvegicus [2] was determined as 300 mg/kg.

The molecule `CC(=O)c1c(O)c(/C(C)=N/c2cc(NC(=O)C(CO)CO)cc(NC(=O)C(CO)CO)c2)c(O)oc1=O` gave a logP in data set [1] of -2.43. Further, the Inhibition in the data set with Rattus norvegicus [3] is given as 12%; in the data set on Rattus norvegicus [4], 31%; in the data set on Rattus norvegicus [5] it was 41%. Moreover, the ED50 in the data set with Rattus norvegicus [2] is 30 mg/kg.

Turning to `CC(=O)c1c(O)c(/C(C)=N/c2cc(NC(=O)C(O)CO)cc(NC(=O)C(O)CO)c2)c(O)oc1=O` (stereo not given), the logP in data set [1] was -2.44. Further, the results for the Inhibition in the data set on Rattus norvegicus [3] and in the data set on Rattus norvegicus [4] were 16% and 25%, respectively. Besides, in the data set with Rattus norvegicus [2], the ED50 came to 60 mg/kg.

In data set [1], `CC(=O)c1c(O)c(/C(C)=N/c2cc(NC(=O)CO)cc(NC(=O)CO)c2)c(O)oc1=O` registered a logP of -0.32. Moreover, the Inhibition in the data set on Rattus norvegicus [4] amounted to 15%. Also, the ED50 with Rattus norvegicus [2] came out at 30 mg/kg.

Regarding `CC(=O)C1=C(O)C(=C(C)Nc2cc(NC(=O)[C@@H](O)CO)cc(NC(=O)[C@@H](O)CO)c2)C(=O)OC1=O`, the logP in data set [1] is -2.44. The Inhibition in the data set with Rattus norvegicus [6] stood at 79%; in the data set on Rattus norvegicus [4], 40%; in the data set on Rattus norvegicus [5], 63%. Moreover, in the data set with Rattus norvegicus [2], the ED50 was determined as 30 mg/kg.

Molecule `O=C([O-])c1cc(=O)c2c(OCC(O)COc3cccc4oc(C(=O)[O-])cc(=O)c34)cccc2o1.[Na+].[Na+]` [CROMOLYN SODIUM] came in with an Inhibition with Rattus norvegicus [7] of 0%.

By logP is commonly meant the decadic logarithm of the partition coefficient of the neutral form, usually between octanol and water. Read a low logP as a more hydrophilic compound. Usually Inhibition stands for the drop in the measured response relative to a control, in per cent.
